The source made the active and inactive calls. The rule behind the calls is not given here.
How the values were obtained:
[1] = molecular target: Splicing factor 3B subunit 1 (Homo sapiens) (UniProt O75533); experiment: Binding affinity to SAP155 in human GM18453 cells harboring NPC1 mutant assessed as restoration of cholesterol trafficking at 50 nM after 48 hrs by filipin-staining based fluorescence microscopic analysis; type: cell-based
Summary of the method: (§1)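 GM18453 NPC1-mutant fibroblasts were exposed for 48 h to 1 nM–5 μM compound, with DMSO vehicle and SAHA (5 μM) positive control. Cells were fixed, stained with filipin for unesterified cholesterol, and imaged by automated fluorescence microscopy. Filipin area sum per cell count was taken from four images per condition across four independent replicates.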

[2] = molecular target: Splicing factor 3B subunit 1 (Homo sapiens) (UniProt O75533); experiment: Binding affinity to SAP155 in human GM18407 cells harboring NPC1 R404Q/M1142T mutant assessed as restoration of cholesterol trafficking at 0.001 to 5 uM after 48 hrs by filipin-staining based fluorescence microscopic analysis; type: cell-based
[3] = Cytotoxicity against human GM18453 cells harboring NPC1 mutant assessed as effect on cell shape at 5 uM; type: cell-based; summary of the method: as §1
[4] = Protein binding in human plasma; type: ADME, cell-free
[5] = molecular target: Splicing factor 3B subunit 1 (Homo sapiens) (UniProt O75533); experiment: Binding affinity to SAP155 in human GM18453 cells harboring NPC1 mutant assessed as increase in 120 kDa NPC1 protein expression at 50 nM pretreated for 48 hrs followed by PNGaseF addition and measured after overnight incubation by Western blot analysis; type: cell-based
Summary of the method: (§2)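 After 48 h exposure of GM18453 fibroblasts to 50 nM compound (controls SAHA 5 μM, DMSO 0.1%), 25 μg lysate with SDS, DTT and Tris-HCl pH 8 was digested with PNGase F (1000 U) about 18 h at 37°C. Samples were immunoblotted with rabbit anti-NPC1, and isoforms were quantified by densitometry over four independent experiments.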

[6] = Aqueous solubility of the compound in HBSS solution; type: physicochemical; details: buffer
[7] = Aqueous solubility of the compound in pH 7.4 buffer; type: physicochemical
[8] = Protein binding in mouse plasma; type: ADME, cell-free
[9] = Stability in human liver microsomes; type: ADME, microsome
[10] = molecular target: Splicing factor 3B subunit 1 (Homo sapiens) (UniProt O75533); experiment: Binding affinity to SAP155 in human GM18453 cells harboring NPC1 mutant assessed as increase in 250 kDa NPC1 protein expression at 50 nM pretreated for 48 hrs followed by endoglycosidase H addition and measured after overnight incubation by Western blot analysis; type: cell-based
Summary of the method: (§3)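 GM18453 fibroblasts were exposed 48 h to 50 nM compound, SAHA 5 μM or DMSO 0.1%. 25 μg lysate was denatured 10 min at 65°C, digested with Endo H (1000 U) about 18 h at 37°C, then run on SDS-PAGE. Blots were probed with rabbit anti-NPC1. Isoforms were quantified by densitometry against DMSO control across four independent experiments.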

[11] = molecular target: Splicing factor 3B subunit 1 (Homo sapiens) (UniProt O75533); experiment: Binding affinity to SAP155 in human GM18453 cells harboring NPC1 mutant assessed as increase in 180 kDa NPC1 protein expression at 50 nM pretreated for 48 hrs followed by endoglycosidase H addition and measured after overnight incubation by Western blot analysis; type: cell-based; summary of the method: as §3
[12] = molecular target: Splicing factor 3B subunit 1 (Homo sapiens) (UniProt O75533); experiment: Binding affinity to SAP155 in human GM18453 cells harboring NPC1 mutant assessed as increase in 100 kDa NPC1 protein expression at 50 nM pretreated for 48 hrs followed by endoglycosidase H addition and measured after overnight incubation by Western blot analysis relative to control; type: cell-based; summary of the method: as §3
[13] = Stability in mouse liver microsomes; type: ADME, microsome
[14] = molecular target: Splicing factor 3B subunit 1 (Homo sapiens) (UniProt O75533); experiment: Binding affinity to SAP155 in human GM18453 cells harboring NPC1 mutant assessed as increase in 180 kDa NPC1 protein expression at 50 nM measured after 48 hrs by Western blot analysis; type: cell-based
Summary of the method: (§4)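 GM18453 fibroblasts were treated 48 h at 37°C, 5% CO2 with 50 nM compound, SAHA 5 μM or DMSO 0.1% v/v, then lysed in RIPA with protease inhibitors. 25–50 μg protein was run on 4–20% SDS-PAGE, blotted to PVDF and probed with rabbit polyclonal C-terminal anti-NPC1 (1:1000, overnight, 4°C). Detection used HRP anti-rabbit and ECL film.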

[15] = Permeability in human Caco2 cells; type: ADME, cell-based; details: caco-2
[16] = molecular target: Splicing factor 3B subunit 1 (Homo sapiens) (UniProt O75533); experiment: Binding affinity to SAP155 in human GM18453 cells harboring NPC1 mutant assessed as increase in 120 kDa NPC1 protein expression at 50 nM measured after 48 hrs by Western blot analysis; type: cell-based; summary of the method: as §4
[17] = Cytotoxicity against human GM18453 cells harboring NPC1 mutant assessed as effect on nuclei shape at 5 uM; type: cell-based; summary of the method: as §1
[18] = molecular target: Splicing factor 3B subunit 1 (Homo sapiens) (UniProt O75533); experiment: Binding affinity to SAP155 in human GM18453 cells harboring NPC1 mutant assessed as increase in 180 kDa NPC1 protein expression at 50 nM pretreated for 48 hrs followed by PNGaseF addition and measured after overnight incubation by Western blot analysis; type: cell-based; summary of the method: as §2
[19] = Mean residence time in ICR mouse at 2 mg/kg by LC-MS/MS analysis; type: ADME, organism-based; details: in vivo
[20] = molecular target: Splicing factor 3B subunit 1 (Homo sapiens) (UniProt O75533); experiment: Binding affinity to SAP155 in human GM18453 cells harboring NPC1 mutant assessed as increase in 100 kDa NPC1 protein expression at 50 nM measured after 48 hrs by Western blot analysis; type: cell-based; summary of the method: as §4

Chain of Splicing factor 3B subunit 1 (Homo sapiens) (O75533 whole entry, canonical isoform): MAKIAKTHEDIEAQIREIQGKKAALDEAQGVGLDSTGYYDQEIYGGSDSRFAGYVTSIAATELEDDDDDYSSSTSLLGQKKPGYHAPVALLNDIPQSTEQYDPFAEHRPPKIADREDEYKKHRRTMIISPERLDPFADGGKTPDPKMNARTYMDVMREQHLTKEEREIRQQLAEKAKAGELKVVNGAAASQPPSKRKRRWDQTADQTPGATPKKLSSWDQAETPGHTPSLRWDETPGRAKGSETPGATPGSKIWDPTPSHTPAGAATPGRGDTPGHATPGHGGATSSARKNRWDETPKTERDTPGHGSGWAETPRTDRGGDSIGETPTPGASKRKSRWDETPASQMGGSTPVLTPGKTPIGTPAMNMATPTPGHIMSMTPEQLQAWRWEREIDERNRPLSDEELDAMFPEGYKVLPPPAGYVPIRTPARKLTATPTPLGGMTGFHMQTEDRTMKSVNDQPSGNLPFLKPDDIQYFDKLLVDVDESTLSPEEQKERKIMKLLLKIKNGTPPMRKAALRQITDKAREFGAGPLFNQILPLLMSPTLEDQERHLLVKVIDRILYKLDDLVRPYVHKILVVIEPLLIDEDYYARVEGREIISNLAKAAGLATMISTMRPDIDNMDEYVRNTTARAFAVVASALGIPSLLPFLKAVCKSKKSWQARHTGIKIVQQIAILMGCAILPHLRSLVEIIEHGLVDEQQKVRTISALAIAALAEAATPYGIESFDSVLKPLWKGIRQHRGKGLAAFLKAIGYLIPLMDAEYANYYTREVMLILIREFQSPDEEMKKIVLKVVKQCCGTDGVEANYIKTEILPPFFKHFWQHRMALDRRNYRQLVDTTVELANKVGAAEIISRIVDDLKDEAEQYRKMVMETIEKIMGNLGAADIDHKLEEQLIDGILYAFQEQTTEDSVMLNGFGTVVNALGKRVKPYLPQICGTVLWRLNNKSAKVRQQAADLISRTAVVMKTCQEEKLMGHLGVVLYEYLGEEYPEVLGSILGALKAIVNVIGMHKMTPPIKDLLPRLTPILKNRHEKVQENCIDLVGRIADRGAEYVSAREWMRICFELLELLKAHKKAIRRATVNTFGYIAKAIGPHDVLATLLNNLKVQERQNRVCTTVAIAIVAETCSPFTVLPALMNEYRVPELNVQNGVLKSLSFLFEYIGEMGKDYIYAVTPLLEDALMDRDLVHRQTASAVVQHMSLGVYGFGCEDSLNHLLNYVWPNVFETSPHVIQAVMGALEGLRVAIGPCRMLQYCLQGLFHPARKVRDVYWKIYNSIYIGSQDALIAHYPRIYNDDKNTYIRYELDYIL

COC(=O)C[C@H]1CC[C@H](C)[C@@H](/C(C)=C/C=C/[C@@H](C)C[C@@]2(C)O[C@@H]2[C@H](C)[C@@H](OC)[C@@H](C)O)O1
Activity [1]: Active | Activity [2]: inactive

COC(=O)C[C@H]1CC[C@H](C)[C@@H](/C(C)=C/C=C/[C@@H](C)C[C@@]2(C)O[C@@H]2[C@H](C)[C@@H](OC)C(C)=O)O1
Activity [1]: Active | Activity [2]: inactive

CO[C@H]([C@@H](C)[C@H]1O[C@]1(C)C[C@H](C)/C=C/C=C(\C)[C@H]1O[C@@H](CC(=O)O)CC[C@@H]1C)[C@@H](C)O
Activity [3]: Toxic | PB [4]: Active | Activity [5]: Active | solubility [6]: Soluble | Activity [1]: Active | solubility [7]: Soluble | PB [8]: Active | Stability [9]: Stable | Activity [10]: inactive | Activity [11]: inactive | fold change (FC) [12]: 1.5 | Stability [13]: Stable | Activity [14]: Active | permeability [15]: Permeable | Activity [2]: inactive | Activity [16]: Active | Activity [17]: Toxic | Activity [18]: inactive | MRT [19]: 4.53 h | Activity [20]: Active

COC(=O)C[C@H]1CC[C@H](C)[C@@H](/C(C)=C/C=C/[C@@H](C)C[C@@]2(C)O[C@@H]2[C@H](C)[C@@H](OC)[C@@H](C)OC(C)=O)O1
Activity [1]: Active | Activity [2]: inactive

Reference: ChEMBL document CHEMBL4196188, “GEX1A, a Polyketide from Streptomyces chromofuscus, Corrects the Cellular Defects Associated with Niemann-Pick Type C1 in Human Fibroblasts” (J Nat Prod, 2018)
